# Mdm2 ligase inh: inhibitors of human Mdm2 E3 ubiquitin ligase. Q00987. cell-based MDM2 ubiquitination luciferase reporter, 2 h; 0 = plate control, 100 = twice control, blank-subtracted. signal enhancement, % at 5 µM. 0.11% of 210,000 active;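 active means signal enhancement of 30% or more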;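 further: luminescence tracks abundance of the self-degrading MDM2-luciferase fusion protein; higher signal means inhibition of MDM2 E3 ligase activity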
#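 Timing – 2 h compound exposure at 37 °C · Assay system – mammalian cells stably expressing self-ubiquitinating, self-degrading MDM2 E3–luciferase fusion · Amount – 2000 cells seeded into each well · Measure – % luminescence enhancement versus blank-corrected plate control mean · Measured by – SteadyLite luminescence, 15 min reagent step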
# Arbovirus anti: antivirals against arbovirus infection; inhibition, % at 10 µM; 0.37% of 200,000 active; arbovirus infection cell-based antiviral screen; AID 1251; in the data active means inhibition above about 30%
# ABCG2 inh: blocks JC-1 efflux by human ABCG2 transporter | 0.1% of 190,000 active | inhibition, % at 6.6 µM | Q9UNQ0 | IgMXP3 cells, flow cytometry | AID 1325;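 active means inhibition above 80%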;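 further: 0% = DMSO and 100% = nicardipine control wells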
#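 test system = two drug-resistant human cell lines, ABCG2 and ABCB1 | amount = 3 million cells/mL final, two lines in 1:1 ratio | reagent = JC-1 transporter substrate | doses = one concentration, 6.6 µM final | incubation = 10 min at 25 °C | signal = flow cytometric JC-1 green MFI at 530 nm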
# ABCB1 inh: inhibitors of human ABCB1 transporter, ABCG2 counter-screen. AID 1326. 0.067% of 190,000 active. CCRF-Adr cells, JC-1 efflux, flow cytometry. P08183. inhibition, % at 6.6 µM; in the data active means inhibition above about 40%;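 further: 0% = vehicle and 100% = reference inhibitor; higher value means more JC-1 retained so stronger ABCB1 efflux block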
# Rad51 HR inh: blocks human Rad51 in homologous recombination; hRad51 DNA strand exchange, fluorescence dequenching; Q06609; AID 1385; inhibition, % at 10 µM; 0.085% of 200,000 active;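 active means inhibition above 40% at the single screening dose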;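 further: 0% = DMSO control wells and 100% = blanks with heterologous ssDNA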
#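 Test system – preformed human Rad51 ssDNA filaments · Reagent – Donor/quencher-labelled 47-bp dsDNA substrate · Incubation – 37 °C 15-min filament assembly, 30-min compound preincubation, 15-min exchange · Signal – FRET fluorescence dequenching, excitation 485 nm, emission 520 nm · Read-out – percent inhibition from fluorescence, normalised to plate control and blank means · Benchmarks – plate control and blank wells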
# * hit, by the source's call; / = no result given. Most compounds without a hit are left out; they make up all but 0.62% or so of the library.
SMILES,Mdm2 ligase inh,Arbovirus anti,ABCG2 inh,ABCB1 inh,Rad51 HR inh
O=C(O)c1cccc(NC(=S)NC(=O)c2ccc(-c3ccccc3)cc2)c1,-30,28,0,0,3
Cc1ccc(-c2csc3ncnc(NS(=O)(=O)c4ccc(Cl)cc4)c23)cc1,-13,46*,-6,-1,-6
CCOC(=O)c1c(-c2ccc(C)o2)csc1NC(=S)NC(=O)c1cccs1,3,8,0,0,2
CCc1nnc(NC(=O)c2cc3ccccc3oc2=O)s1,-3,65*,0,0,1
COc1ccccc1-c1cc(C(F)(F)F)nc(S(=O)(=O)CCCC(=O)Nc2cccnc2Cl)n1,43*,-36,17,2,3
O=C(COc1ccccc1)NCC(=O)Nc1cccc(S(=O)(=O)NC2=NCCC2)c1,-11,16,0,0,1
COc1cc(C2N=C(c3ccccc3)NO2)cc(Br)c1O (configuration not stated),-2,35*,5,1,-6
COc1ccc(-n2cccc2/C=C2\C(=N)N3N=C(C(C)C)SC3=NC2=O)cc1,-14,30*,-1,0,-1
COc1ccc(-n2cccc2/C=C2\C(=N)N3N=C(c4ccco4)SC3=NC2=O)cc1,-2,39*,1,0,-21
CCCCn1c(N)c(N(CC)C(=O)C(c2ccccc2)c2ccccc2)c(=O)[nH]c1=O,14,5,3,2,6
COc1ccc(S(=O)(=O)NC(C)C(=O)Nc2ccccc2C(F)(F)F)cc1 (configuration not stated),-12,4,-2,-1,94*
CC(C)(CC(=O)O)CC(=O)NNc1ncccc1C#N,-3,/,/,/,-14
CC(=O)Cc1nsc(Nc2ccc(C)cc2)n1,38*,-2,4,0,7
COc1cccc(C2CC(c3ccccc3Cl)Nc3nc(N)nn32)c1 (configuration not stated),7,12,6,1,2
CCOC(=O)C1CCCN(Cc2ccccc2C)C1 (configuration not stated),-21,2,0,0,6
O=C(NNC(=S)NC1CCCCC1)c1ccc(Cl)s1,4,38*,0,0,/
O=C(Nc1ccc(S(=O)(=O)NC2=NCCCCC2)cc1)C1COc2ccccc2O1 (configuration not stated),/,/,/,/,41*
COc1ccc(C(=O)Cn2nnc(-c3ccccc3F)n2)cc1,-10,1,2,0,0
Cc1ccsc1C1Nc2ccc3ncccc3c2C2=C1C(=O)CCC2 (configuration not stated),34*,16,25,6,-10
COc1cccc2c1C(=O)c1c(O)c3c(c(O)c1C2=O)C[C@@](O)(C(C)=O)C[C@@H]3O[C@H]1C[C@H](N)[C@H](O)[C@H](C)O1,/,-45,28,3,/
COc1cccc(C(=O)Oc2cc3c4c(c2)C(C)=CC(C)(C)N4C(=O)C3=O)c1,-15,-22,14,3,-2
COc1cc(C(=O)Nc2cccc(C)c2C)c(Br)c(OC)c1OC,-8,8,10,2,48*
Cc1ccc(CNC(=O)CNC(=O)c2c(C)nn(C)c2Cl)cc1,4,5,0,0,-11
COc1ccccc1C(=O)N/C(=C/c1cccc([N+](=O)[O-])c1)C(=O)Nc1cccc(C(=O)O)c1,-2,1,11,1,-13
CCOc1ccc(NC(=O)CN(C)S(=O)(=O)c2cnc[nH]2)cc1,32*,-3,0,1,-5
SMILES,Mdm2 ligase inh,Arbovirus anti,ABCG2 inh,ABCB1 inh,Rad51 HR inh
Cc1cc(C)nc(SC2=CS(=O)(=O)c3ccccc32)n1,4,-9,13,1,-7
Cc1ccc(NC(=O)c2cncc(Br)c2)c(O)c1,-25,39*,7,0,-10
COc1ccc(C2C(C(=O)O)c3ccccc3C(=O)N2Cc2ccco2)cc1 (configuration not stated),-14,/,/,/,-2
S=c1nc(C2CC2)n(-c2ccccc2)[nH]1,/,/,/,/,33
C=CCSc1nc2c(sc3nc(C)cc(C)c32)c(=O)[nH]1,2,65*,0,0,-4
CC(=O)NC1C(=O)N=C(SCC(=O)NC(C)c2ccccc2)NC1=O (configuration not stated),34*,2,1,1,/
COc1ccc(C2=CC(c3ccc(Cl)cc3)n3cnnc3N2)cc1OC (configuration not stated),-2,50*,2,1,-18
